DAGLB inhibitor: diacylglycerol lipase beta (human) inhibition; Q8NCG7; HEK293T DAGLB membrane lysate, EnzChek fluorogenic substrate; inhibition, % at 5.17 µM; actives 0.059% (n = 340,000); AID 504411; in the data active = inhibition above about 34%;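 note: 0% = enzyme with vehicle and 100% = wells lacking enzyme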
TAAR1 antagonist: antagonists of human TAAR1; Q96RJ0; CHO RD-HGA16 TAAR1, Fluo-8 calcium fluorescence, antagonist; inhibition, % at 3 µM; actives 1.5% (n = 360,000);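 active = inhibition above a per-plate cutoff, the mean inhibition of test compounds on that plate plus 3 SD, cut at about 49% in these data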;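 note: 0% = DMSO plus EC80 beta-PEA response and 100% = DMSO alone without agonist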
Target sequence (Q96RJ0 whole entry, looked up): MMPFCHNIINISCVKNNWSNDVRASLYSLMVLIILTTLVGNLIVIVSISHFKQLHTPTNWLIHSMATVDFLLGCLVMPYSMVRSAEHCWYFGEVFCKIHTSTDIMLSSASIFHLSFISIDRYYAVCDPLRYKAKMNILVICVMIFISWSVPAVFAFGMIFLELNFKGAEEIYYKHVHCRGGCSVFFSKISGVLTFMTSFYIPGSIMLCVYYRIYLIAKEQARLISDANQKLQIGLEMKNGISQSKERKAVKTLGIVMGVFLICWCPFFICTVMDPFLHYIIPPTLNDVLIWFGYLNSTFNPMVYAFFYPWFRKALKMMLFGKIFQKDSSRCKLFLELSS
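Test system – hTAAR1-expressing CHO RD-HGA16 cells, Gα16-coupled · Also added – β-PEA at EC80 concentration, post-compound challenge · Compound – 3 µM, single point · Incubation – dye loading 75 min at 37 °C, then 30 min room temperature · Measured by – Fluo-8 intracellular calcium dye fluorescence, real-time kinetic reads · Benchmarks – vehicle and agonist controls · Replicates – singlicate, one well per test compound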
GPR7 antagonist: blocks human GPR7 receptor signaling. GPR7-expressing cells, fluorescence antagonist assay. actives 1.1% (n = 290,000). inhibition, % at 4.4 µM; in the data active = inhibition above about 16%, passing the limit was not always enough;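 note: cells stimulated with the agonist NPW; 0% = agonist with vehicle and 100% = vehicle without agonist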
Target sequence (P48145 whole entry, looked up): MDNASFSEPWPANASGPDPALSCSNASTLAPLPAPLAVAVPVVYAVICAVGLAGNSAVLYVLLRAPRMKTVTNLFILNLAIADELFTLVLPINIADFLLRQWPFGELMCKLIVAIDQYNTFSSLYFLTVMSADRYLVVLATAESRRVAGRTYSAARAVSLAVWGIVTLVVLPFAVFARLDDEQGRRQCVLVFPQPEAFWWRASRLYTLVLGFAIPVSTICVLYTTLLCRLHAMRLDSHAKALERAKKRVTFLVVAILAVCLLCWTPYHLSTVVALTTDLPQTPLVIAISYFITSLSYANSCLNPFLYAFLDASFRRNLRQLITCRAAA
TAAR1 ag: agonists of human TAAR1. activation, % at 3 µM. CHO RD-HGA16 TAAR1, Fluo-8 calcium fluorescence; vehicle wells 0%, saturating PEA agonist 100%. actives 0.99% (n = 360,000). Q96RJ0;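 active = activation above the mean activation of all test compounds in the run plus 3 SD, cut at about 38% in these data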
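Test system: RD-HGA16 (CHO) cells co-expressing Gα16 and hTAAR1; dosing: one-point dosing at 3 µM (nominal); timing: 17-24 h seeding, 75 min 37 °C dye, 30 min RT; signal: kinetic Fluo-8 calcium fluorescence; read-out basis: % activation relative to PEA EC100 response; controls: DMSO and PEA EC100; replicates: n 1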
MPTP block: blocks calcium-induced mitochondrial swelling; isolated mouse mitochondria, Ca2+ swelling absorbance, 30 min; inhibition, % at 10 µM; actives 1.4% (n = 360,000);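 active = inhibition of 50% or more, scaled per plate between neutral and stimulator controls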;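 note: 0% = DMSO wells given calcium and 100% = 1 mM EGTA wells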
Rh123 counter: membrane potential counter-screen of mitochondrial pore inhibitors. shares compounds with MPTP block. isolated mitochondria, Rhodamine 123 fluorescence. inhibition, % at 10 µM. actives 78% (n = 5,000); in the data active = inhibition above about 22%;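 note: 0% = DMSO vehicle and 100% = positive control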
MPTP abs DR: dose response confirmation of mitochondrial permeability transition pore inhibitors; isolated mitochondria swelling, absorbance; IC50, µM; shares compounds with MPTP block; AID 651561; actives 58% (n = 780); in the data active = IC50 below about 20 µM
MPTP counter DR: active in counter-screen for permeability transition pore inhibitors; shares compounds with MPTP block; actives 49% (n = 780); IC50, µM; isolated mitochondria counterscreen, fluorescence read-out; AID 651564; in the data active = IC50 below about 80 µM
An asterisk follows results filed as active; i = inactive; / = not tested or not shown. Rows were chosen to be rich in hits. Some 4% of all compounds tested hit in one or more screens of this group.

SMILES	DAGLB inhibitor	TAAR1 antagonist	GPR7 antagonist	TAAR1 ag	MPTP block	Rh123 counter	others
O=[N+]([O-])c1cc([N+](=O)[O-])c2cccnc2c1Oc1ccccc1O	6	-4	-7	0	70*	80*
CC1CCN(c2nc3nonc3nc2Nc2ccc(F)cc2)CC1	-2	23	-2	-1	73*	75*
CN(C)/C=C/C(=O)c1ccc(Oc2ccccc2)cc1	6	21	-2	1	-1	/
N#C/C(=N/Nc1ccc(OC(F)(F)F)cc1)C(N)=S	11	3	8	2	83*	87*
CCc1ccc(-c2nc(CSCC(=O)N3CCN(c4ccccn4)CC3)c(C)o2)cc1	-2	46	0	10	80*	58*
O=C(CS(=O)(=O)c1ccccc1)Nc1nnc(Cc2ccccc2)s1	3	-1	-16	0	-5	/
CCCCCCC(C)NC(=S)Nc1cc(S(=O)(=O)N(C)C)ccc1C (stereo unspecified)	8	13	-1	14	64*	79*
Cc1cccc(NC(=O)CSc2cc(C)c(C#N)c3nc4ccccc4n23)c1	-4	-18	-14	7	85*	58*
O=C(N[C@H](Cc1ccccc1)C(=O)NCCCc1ccccc1)[C@H]1O[C@@H](n2ccc(=O)[nH]c2=O)[C@H](O)[C@@H]1O	/	7	/	2	/	/
Cc1nc2c(OCc3ccc(Cl)cc3Cl)cccn2c1N(C)Cc1cccs1	/	10	/	0	72*	87*
CCCCCCCCN1C(=O)[C@H](CC(=O)N2CCN(C(=O)OCC)CC2)C[C@@]2(C(=O)OCC)CCCC=C12	/	-45	/	-3	-2	/
Cc1c(CCOC(=O)CC23CC4CC(CC(C)(C4)C2)C3)sc[n+]1CC(=O)c1ccccc1	4	7	-6	-1	68*	24*
C[N+](C)(C)c1ccc(/C=N/Nc2nc(Cl)c(C#N)c(Cl)c2Cl)cc1	-1	-18	-1	0	92*	95*
C=CCc1cccc(/C=N/NC(=O)C(C)Nc2ccc(C)cc2)c1O (stereo unspecified)	5	14	-6	4	80*	62*
CC1(C(=O)NCc2ccco2)Cc2c(-c3ccccc3)ccnc2O1 (stereo unspecified)	/	-18	/	1	1	/
CCCCNC(=S)Nc1ccc(Cl)cc1	-4	9	-6	9	83*	81*
Cc1cccc(C)c1NC(=O)C(C1CC1)n1c(=O)c(-c2cc3ccccc3[nH]2)nc2ccccc21 (stereo unspecified)	/	-16	/	2	3	/
OCCN1CCN(c2nc(-c3ccccc3)c3cc(Cl)ccc3n2)CC1	-5	1	5	31	80*	-14	MPTP abs DR=9.2*;MPTP counter DR=>80
COc1ccc2c(CC(=O)OCC(=O)Nc3cccc(C)c3)coc2c1	0	-10	/	0	-1	/
CC1(C)N=C(N)N=C(N)N1c1ccc(CCCCc2ccccc2)cc1	-3	-34	/	7	64*	60*
Cc1cccc(CC(C)NC(=O)c2cc(COc3ccc(C)c(C)c3)on2)n1 (stereo unspecified)	-3	-20	-14	3	-1	/
C[C@@H]1CN([C@@H](C)CO)C(=O)CCCn2cc(nn2)CO[C@H]1CN(C)C(=O)c1cc(-c2ccccc2)on1	-3	-4	/	0	0	/
CCN(CC)S(=O)(=O)c1ccc2oc(SCC(=O)NC3CC3)nc2c1	1	4	-4	1	0	/
CCOC(=O)Cc1csc(NC(=O)c2ccc(F)cc2)n1	-8	14	5	1	0	/
CCCCCCC#Cc1cncc(C(=O)NNC(=O)Nc2cc(Cl)cc(Cl)c2)c1	/	-4	-10	-1	55*	55*
SMILES	DAGLB inhibitor	TAAR1 antagonist	GPR7 antagonist	TAAR1 ag	MPTP block	Rh123 counter	others
CCC(Sc1nnc2c3ccccc3n(CC)c2n1)C(=O)Nc1sc2c(c1C#N)CCCC2 (stereo unspecified)	-3	-13	8	3	4	/
O=C(NN1C(=O)c2cc(Br)ccc2NC1c1cc(Br)cc(Br)c1O)c1ccncc1 (stereo unspecified)	13	6	-5	2	88*	52*
CN(NS(=O)(=O)c1ccc(Br)cc1)c1nc(C(F)(F)F)nc2ccccc12	4	3	-2	10	73*	86*
Cc1ccccc1C1=CC(=O)CC(C)(C)C1=O	/	12	/	0	/	/
Cc1cc(S(=O)(=O)/N=C(\N)c2ccc(C(N)=O)cc2)cc(C)c1F	3	-12	-3	3	-1	/
COc1ccc(OC)c(NC(=O)Nc2cccc3ccccc23)c1	-2	-6	-3	2	1	/
Cc1ccc(C)c(N2CCN(C(C(=O)NC3CCCC3)c3ccco3)CC2)c1 (stereo unspecified)	/	-26	/	3	0	/
CC(=O)N1C[C@H]2CON(C)[C@H]2C[C@H]1c1ccccc1-c1ccccc1	/	-20	/	1	/	/
N#Cc1ccsc1NC(=O)c1ccc(Cl)c([N+](=O)[O-])c1	6	-3	20*	6	82*	71*
CN(C(=S)Nc1ccc(Oc2ccccc2)cc1)c1ccc(O)cc1	5	36	-7	2	44	/
O=C(NNC(=O)c1ccc(Cl)c(Cl)c1)c1ccncc1	/	5	/	0	2	/
O=S(=O)(c1ccc(-c2csc(Nc3ccc(F)cc3)n2)cc1)N1CCCC1	-4	21	-8	3	84*	69*
COc1ccccc1NS(=O)(=O)c1ccc(C(=O)NCCCN2CCOCC2)cc1	0	-7	/	3	-1	/
CC(C)N=c1scc(-c2ccco2)n1/N=C/c1ccc(O)c(O)c1	8	23	-3	15	63*	42*
Cc1cccc(C(=O)NC(=S)NNC(=O)c2cccs2)c1	-1	61*	-8	129*	54*	-12
Cc1cc(C)cc(NC(=O)Nc2cc(S(=O)(=O)N(C)C)ccc2C)c1	/	-14	-6	1	64*	84*
O=C(Nc1ccc(C(=O)O)cc1)Nc1cccc([N+](=O)[O-])c1	1	3	3	11	81*	76*
COc1ccc([C@H]2CC(=O)C=C(c3ccnc4ccc(Cl)cc34)C2)cc1	-9	23	/	4	89*	99*
O=C(Nc1cc(Sc2ccccn2)cc([N+](=O)[O-])c1)c1cccc(F)c1	-4	28	7	3	97*	70*
CCC(C)c1ccccc1NC(=O)COC(=O)c1ccc(N2CCCC2)c([N+](=O)[O-])c1 (stereo unspecified)	-1	-2	-1	9	-1	/
O=C(Cc1cn(Cc2ccccc2)c2ccccc12)Nc1ccc(Nc2cccnc2)cc1	/	19	/	0	/	/
O=C(CCc1ccccc1)NC(NC(=S)Nc1ccc(Br)cc1)C(Cl)(Cl)Cl (stereo unspecified)	-25	26	5	11	81*	81*

Screening data as filed in PubChem.
